# In ChEMBL document CHEMBL1156906, “Synthesis and structure-activity relationship of botryllamides that block the ABCG2 multidrug transporter” (Bioorg Med Chem Lett, 2010):
# Target: T1, Broad substrate specificity ATP-binding cassette transporter ABCG2 (Homo sapiens, UniProt Q9UNQ0)
# T1 sequence (Q9UNQ0 whole entry): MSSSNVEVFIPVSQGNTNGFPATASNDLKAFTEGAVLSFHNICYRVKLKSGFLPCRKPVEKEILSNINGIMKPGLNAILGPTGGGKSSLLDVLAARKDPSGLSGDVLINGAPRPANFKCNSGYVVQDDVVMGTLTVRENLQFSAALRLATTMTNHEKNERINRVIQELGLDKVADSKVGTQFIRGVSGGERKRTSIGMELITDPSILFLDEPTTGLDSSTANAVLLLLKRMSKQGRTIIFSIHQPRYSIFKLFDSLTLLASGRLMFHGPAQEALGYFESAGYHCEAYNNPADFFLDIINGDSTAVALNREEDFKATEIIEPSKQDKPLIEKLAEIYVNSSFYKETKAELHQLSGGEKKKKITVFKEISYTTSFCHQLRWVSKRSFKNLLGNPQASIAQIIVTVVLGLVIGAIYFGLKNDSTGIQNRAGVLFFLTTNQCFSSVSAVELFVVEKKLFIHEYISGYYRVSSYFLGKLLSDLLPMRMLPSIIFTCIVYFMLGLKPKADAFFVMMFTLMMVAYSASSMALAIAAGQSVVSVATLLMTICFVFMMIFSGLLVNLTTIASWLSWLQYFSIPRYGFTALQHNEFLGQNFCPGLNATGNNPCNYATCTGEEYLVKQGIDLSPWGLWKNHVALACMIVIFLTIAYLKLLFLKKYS
# Assay: Inhibition of ABCG2 expressed in human NCI-H460/MX20 cells assessed as accumulation of ABCG2 substrate pheophorbide-A
# Format: cell-based
# In short: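 Cell-based assay in cells overexpressing ABCG2, measuring intracellular accumulation of the fluorescent ABCG2 substrate pheophorbide-a. Medium removed and cells washed with PBS before reading intracellular fluorescence. […] IC50 reported ± SD.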
row,Structure (SMILES),IC50 [µM]
1,COC(Cc1ccc(O)cc1)C(=O)N/C=C/c1ccc(O)cc1 (configuration not stated),> 100
2,CO/C(=C\c1ccc(O)cc1)C(=O)NCCc1ccc(O)cc1,25.2
3,O=C(/C=C/c1ccc(O)cc1)N/C=C/c1ccc(O)cc1,> 100
4,CO/C(=C\c1ccc(O)cc1)C(=O)NCC(O)c1ccc(O)cc1 (configuration not stated),> 100
5,CO/C(=C\c1ccc(O)cc1)C(=O)O,> 100
6,CO/C(=C\c1cc(Br)c(O)c(Br)c1)C(=O)N/C=C/c1ccc(OC(C)=O)cc1,23.2
7,CO/C(=C\c1ccc(OCc2ccccc2)cc1)C(=O)N/C=C/c1ccc(O)cc1,> 100
8,COC(Cc1ccc(O)cc1)C(=O)NCCc1ccc(O)cc1 (configuration not stated),> 100

# The next compounds have a lower IC50 than those just listed; values first:
row,IC50 [µM],Structure (SMILES)
1,18.8,CO/C(=C\c1ccc(O)c(O)c1)C(=O)N/C=C/c1ccc(O)cc1
2,15.4,CO/C(=C\c1ccccc1)C(=O)N/C=C/c1ccc(O)cc1
3,11.1,CO/C(=C\c1cc(Br)c(O)c(Br)c1)C(=O)N/C=C/c1ccc(O)cc1
4,6.4,CO/C(=C\c1ccc(OC)cc1)C(=O)N/C=C/c1ccc(O)cc1
